How the values were obtained:
Mus musculus [1] = species on record: Mus musculus; assay: Protection index, ratio of TD50 to ED50 by MES test for albino mouse; assay type: functional
Method in brief: (§1)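 Mice were trained on a 3.2 cm rod turning at 6 rpm, then dosed ip at 20–1000 µmol/kg and tested at 0.5 h. […] PI = TD50/ED50, with ED50 from the MES test.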

[2] = Neurotoxicity in ip dosed albino mouse during 1 min by rotarod test; assay type: toxicity, organism-based; settings: in vivo; method in brief: as §1
Mus musculus [3] = assay: Anticonvulsant activity in ip dosed albino mouse assessed as absence of hind limb tonic extension after 0.5 hrs by MES test; assay type: functional, Hindlimb; settings: for ED50: Mus musculus, albino, Hindlimb, ip, 0.5 h
Method in brief: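 Mice given compound ip at 20–1000 µmol/kg, suspended in 0.5% methyl cellulose/water. Seizure induced 0.5 h later by electroconvulsometer, 50 mA, 60 cycle alternating current, 0.25 s via ear clip electrodes. Protection is reduced duration or absence of hind limb tonic extension. ED50 from at least three doses giving 10–90% protection.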

Mus musculus [4] = assay: Anticonvulsant activity in ip dosed albino mouse treated 0.5 hrs before PTZ challenge by scPTZ test; assay type: functional
Method in brief: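 Compound given ip (20–1000 µmol/kg in 0.5% methyl cellulose) 0.5 h before pentylenetetrazole, which was dissolved in 0.9% NaCl and injected subcutaneously in the posterior midline of mice. Onset and severity of convulsions were scored, and ED50 was derived.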

Mus musculus [5] = assay: Behavioral effect in albino mouse assessed as change in locomotor activity during 10 mins at 100 umol/kg, ip after 0.5 hrs; assay type: functional
Method in brief: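 Mouse activity counted by actophotometer for 10 min 24 h before dosing, then again 0.5 h after 100 µmol/kg ip. % change = 100 − [(post × 100)/pre]. N = 6, mean ± SEM, Student's t test at p < 0.05.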

Rattus norvegicus [6] = assay: CNS toxicity in albino rat assessed as duration of immobility at 100 umol/kg, ip after 0.5 hrs by Porsolt's swimpool test (Rvb= 104 +/- 1.8); settings: in vivo
Rattus norvegicus [7] = assay: CNS toxicity in albino rat assessed as duration of immobility at 100 umol/kg, ip after 0.5 hrs by Porsolt's swimpool test (Rvb= 92 +/- 1.2); settings: in vivo
Rattus norvegicus [8] = assay: CNS toxicity in albino rat assessed as duration of immobility at 100 umol/kg, ip after 0.5 hrs by Porsolt's swimpool test (Rvb= 82 +/- 2.9); settings: in vivo

Row | SMILES | PI (Mus musculus [1]) | TD50 at 1 min [2] [µmol/kg] | pED50 (Mus musculus [3]) | ED50 (Mus musculus [3]) [µmol/kg] | ED50 (Mus musculus [4]) [µmol/kg] | Activity (Mus musculus [5]) [%] | Activity (Rattus norvegicus [6]) [s] | Activity (Rattus norvegicus [7]) [s] | Activity (Rattus norvegicus [8]) [s]
1 | COc1ccc(/C=C/C(=O)Nc2nc3ccccc3s2)cc1 | 1.24 | 540 | 3.36 | 435 | – | – | – | – | –
2 | COc1ccc(/C=C/C(=O)Nc2nc3ccc(C)cc3s2)cc1O | 1.18 | 321 | 3.57 | 271 | – | – | – | – | –
3 | O=C(/C=C/c1ccc(O)cc1)Nc1nc2ccccc2s1 | 1.78 | 925 | 3.29 | 517 | – | – | – | – | –
4 | CC(=O)N1N=C(Nc2nc3ccc(Cl)cc3s2)CC1c1ccccc1 (configuration not stated) | 1.52 | 245 | 3.79 | 161 | – | – | – | – | –
5 | Cc1ccc2nc(NC(=O)/C=C/c3ccco3)sc2c1 | 1.19 | 603 | 3.3 | 505 | – | – | – | – | –
6 | O=C(/C=C/c1ccc(Cl)cc1)Nc1nc2ccc([N+](=O)[O-])cc2s1 | 3.03 | 787 | 3.59 | 259 | – | – | – | – | –
7 | CC(=O)N1N=C(Nc2nc3ccccc3s2)CC1c1ccc(O)cc1 (configuration not stated) | 2.06 | 513 | 3.6 | 249 | – | – | – | – | –
8 | COc1ccc(C2CC(Nc3nc4ccc(Cl)cc4s3)=NN2C(C)=O)cc1O (configuration not stated) | 2.16 | 276 | 3.89 | 127 | 132 | – | – | – | –
9 | COc1ccc(/C=C/C(=O)Nc2nc3ccc(Cl)cc3s2)cc1O | 1.46 | 470 | 3.51 | 320 | – | – | – | – | –
10 | CC(=O)N1N=C(Nc2nc3ccccc3s2)CC1c1ccc(Cl)cc1 (configuration not stated) | 1.73 | 364 | 3.68 | 209 | – | – | – | – | –
11 | O=C(/C=C/c1ccc(Cl)cc1)Nc1nc2ccc(Cl)cc2s1 | 2.82 | 576 | 3.69 | 204 | – | – | – | – | –
12 | COc1ccc(C2CC(Nc3nc4ccc([N+](=O)[O-])cc4s3)=NN2C(C)=O)cc1 (configuration not stated) | 1.69 | 246 | 3.84 | 145 | 149 | – | – | – | –
13 | CC(=O)N1N=C(Nc2nc3ccc([N+](=O)[O-])cc3s2)CC1c1ccc(O)cc1 (configuration not stated) | 1.29 | 210 | 3.79 | 162 | – | – | – | – | –
14 | CC(=O)N1N=C(Nc2nc3ccc(C)cc3s2)CC1c1ccco1 (configuration not stated) | 1.51 | 243 | 3.79 | 160 | – | – | – | – | –
15 | COc1ccc(C2CC(Nc3nc4ccc([N+](=O)[O-])cc4s3)=NN2C(C)=O)cc1O (configuration not stated) | 1.43 | 256 | 3.75 | 178 | – | – | – | – | –
16 | CC(=O)N1N=C(Nc2nc3ccc(C)cc3s2)CC1c1ccccc1 (configuration not stated) | 2.49 | 265 | 3.97 | 106 | 112 | 23.93 | 151 | – | –
17 | O=C(/C=C/c1ccco1)Nc1nc2ccc(Cl)cc2s1 | 1.2 | 658 | 3.26 | 544 | – | – | – | – | –
18 | O=C(/C=C/c1ccc(O)cc1)Nc1nc2ccc(Cl)cc2s1 | 1.28 | 413 | 3.49 | 322 | – | – | – | – | –
19 | Cc1ccc2nc(NC(=O)/C=C/c3ccccc3)sc2c1 | 1.4 | 534 | 3.42 | 380 | – | – | – | – | –
20 | O=C(/C=C/c1ccccc1)Nc1nc2ccc([N+](=O)[O-])cc2s1 | 1.3 | 633 | 3.31 | 485 | – | – | – | – | –
21 | COc1ccc(C2CC(Nc3nc4ccccc4s3)=NN2C(C)=O)cc1 (configuration not stated) | 1.63 | 369 | 3.65 | 226 | – | – | – | – | –
22 | O=C(/C=C/c1ccccc1)Nc1nc2ccc(Cl)cc2s1 | 1.34 | 570 | 3.37 | 425 | – | – | – | – | –
23 | Cc1ccc2nc(NC(=O)/C=C/c3ccc(Cl)cc3)sc2c1 | 2.67 | 408 | 3.82 | 152 | – | – | – | – | –

Row | SMILES | PI (Mus musculus [1]) | TD50 at 1 min [2] [µmol/kg] | pED50 (Mus musculus [3]) | ED50 (Mus musculus [3]) [µmol/kg] | ED50 (Mus musculus [4]) [µmol/kg] | Activity (Mus musculus [5]) [%] | Activity (Rattus norvegicus [6]) [s] | Activity (Rattus norvegicus [7]) [s] | Activity (Rattus norvegicus [8]) [s]
24 | CC(=O)N1N=C(Nc2nc3ccc([N+](=O)[O-])cc3s2)CC1c1ccc(Cl)cc1 (configuration not stated) | 2.48 | 328 | 3.88 | 132 | 138 | – | – | – | –
25 | O=C(/C=C/c1ccc(O)cc1)Nc1nc2ccc([N+](=O)[O-])cc2s1 | 1.57 | 602 | 3.42 | 382 | – | – | – | – | –
26 | CC(=O)N1N=C(Nc2nc3ccc(Cl)cc3s2)CC1c1ccc(Cl)cc1 (configuration not stated) | 4.35 | 345 | 4.1 | 79.5 | 81.5 | 31.66 | – | 134 | –
27 | COc1ccc(C2CC(Nc3nc4ccccc4s3)=NN2C(C)=O)cc1O (configuration not stated) | 1.47 | 382 | 3.59 | 259 | – | – | – | – | –
28 | O=C(/C=C/c1ccco1)Nc1nc2ccccc2s1 | 1.15 | 898 | 3.11 | 781 | – | – | – | – | –
29 | Cc1ccc2nc(NC(=O)/C=C/c3ccc(O)cc3)sc2c1 | 1.42 | 387 | 3.57 | 271 | – | – | – | – | –
30 | O=C(/C=C/c1ccc(Cl)cc1)Nc1nc2ccccc2s1 | 1.1 | 402 | 3.44 | 367 | – | – | – | – | –
31 | COc1ccc(C2CC(Nc3nc4ccc(Cl)cc4s3)=NN2C(C)=O)cc1 (configuration not stated) | 2.01 | 187 | 4.03 | 93.3 | 97.3 | 35.91 | – | – | 88
32 | CC(=O)N1N=C(Nc2nc3ccc([N+](=O)[O-])cc3s2)CC1c1ccco1 (configuration not stated) | 1.29 | 355 | 3.56 | 274 | – | – | – | – | –
33 | O=C(/C=C/c1ccccc1)Nc1nc2ccccc2s1 | 1.28 | 832 | 3.19 | 646 | – | – | – | – | –
34 | COc1ccc(/C=C/C(=O)Nc2nc3ccc(Cl)cc3s2)cc1 | 1.79 | 465 | 3.59 | 259 | – | – | – | – | –
35 | COc1ccc(/C=C/C(=O)Nc2nc3ccccc3s2)cc1O | 1.12 | 556 | 3.31 | 495 | – | – | – | – | –
36 | COc1ccc(/C=C/C(=O)Nc2nc3ccc([N+](=O)[O-])cc3s2)cc1 | 1.47 | 466 | 3.5 | 315 | – | – | – | – | –
37 | CC(=O)N1N=C(Nc2nc3ccccc3s2)CC1c1ccccc1 (configuration not stated) | 1.57 | 498 | 3.5 | 315 | – | – | – | – | –
38 | CC(=O)N1N=C(Nc2nc3ccc(Cl)cc3s2)CC1c1ccco1 (configuration not stated) | 1.82 | 387 | 3.67 | 212 | – | – | – | – | –
39 | O=C(/C=C/c1ccco1)Nc1nc2ccc([N+](=O)[O-])cc2s1 | 1.39 | 834 | 3.22 | 597 | – | – | – | – | –
40 | COc1ccc(/C=C/C(=O)Nc2nc3ccc([N+](=O)[O-])cc3s2)cc1O | 2.13 | 793 | 3.43 | 372 | – | – | – | – | –
41 | CC(=O)N1N=C(Nc2nc3ccc(Cl)cc3s2)CC1c1ccc(O)cc1 (configuration not stated) | 1.97 | 210 | 3.97 | 106 | 107 | – | – | – | –
42 | COc1ccc(/C=C/C(=O)Nc2nc3ccc(C)cc3s2)cc1 | 2.24 | 468 | 3.68 | 209 | – | – | – | – | –
43 | CC(=O)N1N=C(Nc2nc3ccccc3s2)CC1c1ccco1 (configuration not stated) | 1.41 | 538 | 3.42 | 382 | – | – | – | – | –
44 | CC(=O)N1N=C(Nc2nc3ccc([N+](=O)[O-])cc3s2)CC1c1ccccc1 (configuration not stated) | 1.65 | 357 | 3.67 | 216 | – | – | – | – | –
45 | O=C1NC(=O)C(c2ccccc2)(c2ccccc2)N1 [PHENYTOIN] | 8.01 | 110 | – | 13.8 | – | – | – | – | –

Reference: ChEMBL document CHEMBL1156127, “Synthesis, anticonvulsant activity and 3D-QSAR study of some prop-2-eneamido and 1-acetyl-pyrazolin derivatives of aminobenzothiazole” (Eur J Med Chem, 2010)
